Reference: article PMC10530161 (Bioorganic & medicinal chemistry, 2023)
“Also recorded” adds a separate entry of the source.

Legend:
[1] = system: SW620 colorectal cancer cells which overexpress claudin-1; assay: Cell survival assay in SW620 cells, single concentration 25 μM; assay type: cell-based; conditions: for inhibition at 25 µM: Homo sapiens, SW-620, read-out: % inhibition at 25 uM; for activity in SW620 cell survival assay: SW620 cells, initial SAR survey at 25 μM
[2] = Human liver microsomal intrinsic clearance; assay type: in vitro ADME; conditions: for CLint scaled: human, liver microsomes, Intrinsinc Clearance hCLINT
In short: (§1)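 Intrinsic clearance was measured in human or mouse liver microsomes, depending on the line. Predicted hepatic clearance was then calculated from each species' intrinsic clearance using the well-stirred organ clearance model, with binding terms excluded. The work was done externally as in vitro DMPK studies.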

[3] = Mouse liver microsomal intrinsic clearance; assay type: in vitro ADME; conditions: for CLint scaled: mouse, liver microsomes, Intrinsinc Clearance mCLINT
In short: as §1

CYP2D6 = CYP2D6 (Homo sapiens, UniProt P10635); assay: CYP inhibition, CYP2D6; assay type: in vitro ADME
CYP3A4 = CYP3A4 (Homo sapiens, UniProt P08684); assay: CYP inhibition, CYP3A4; assay type: in vitro ADME
CYP2C19 = CYP2C19 (Homo sapiens, UniProt P33261); assay: CYP inhibition, CYP2C19; assay type: in vitro ADME
IEC-6 cells = assay: General cytotoxicity, dose response in normal IEC-6 cells; assay type: cell-based; conditions: control for general cytotoxicity
colorectal cancer = conditions: in vivo mouse model; cited from earlier work
SW620 cells = assay: Dose response assay in SW620 cells; assay type: cell-based; conditions: starting at 12.5 μM

CYP2C19, sequence (P33261 whole entry): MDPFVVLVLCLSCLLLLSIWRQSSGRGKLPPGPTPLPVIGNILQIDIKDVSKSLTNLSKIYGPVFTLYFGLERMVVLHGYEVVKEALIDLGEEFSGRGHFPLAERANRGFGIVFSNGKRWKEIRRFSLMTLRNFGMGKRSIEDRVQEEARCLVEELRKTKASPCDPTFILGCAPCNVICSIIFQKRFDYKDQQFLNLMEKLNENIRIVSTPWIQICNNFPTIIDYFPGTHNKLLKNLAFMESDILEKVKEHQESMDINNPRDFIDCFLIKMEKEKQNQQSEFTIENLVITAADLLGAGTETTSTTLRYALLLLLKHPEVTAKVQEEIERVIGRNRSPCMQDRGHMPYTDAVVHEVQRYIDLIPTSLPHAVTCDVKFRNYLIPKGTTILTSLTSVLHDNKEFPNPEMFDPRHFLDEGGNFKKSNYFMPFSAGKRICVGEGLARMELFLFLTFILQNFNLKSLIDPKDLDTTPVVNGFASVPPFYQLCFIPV
CYP3A4, sequence (P08684 whole entry): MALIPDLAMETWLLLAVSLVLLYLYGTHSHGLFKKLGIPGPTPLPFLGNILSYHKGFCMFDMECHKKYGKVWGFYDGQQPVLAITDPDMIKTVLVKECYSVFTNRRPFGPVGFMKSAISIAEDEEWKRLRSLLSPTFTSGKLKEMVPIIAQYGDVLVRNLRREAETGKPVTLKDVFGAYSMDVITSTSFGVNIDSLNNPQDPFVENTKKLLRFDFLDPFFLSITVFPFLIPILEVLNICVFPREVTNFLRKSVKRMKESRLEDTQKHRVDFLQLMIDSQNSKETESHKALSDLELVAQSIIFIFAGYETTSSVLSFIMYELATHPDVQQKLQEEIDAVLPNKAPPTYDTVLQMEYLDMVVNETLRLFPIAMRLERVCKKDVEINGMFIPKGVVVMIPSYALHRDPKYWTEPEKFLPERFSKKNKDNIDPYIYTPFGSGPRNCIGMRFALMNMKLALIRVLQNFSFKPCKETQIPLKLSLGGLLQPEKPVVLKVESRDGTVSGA
CYP2D6, sequence (P10635 whole entry): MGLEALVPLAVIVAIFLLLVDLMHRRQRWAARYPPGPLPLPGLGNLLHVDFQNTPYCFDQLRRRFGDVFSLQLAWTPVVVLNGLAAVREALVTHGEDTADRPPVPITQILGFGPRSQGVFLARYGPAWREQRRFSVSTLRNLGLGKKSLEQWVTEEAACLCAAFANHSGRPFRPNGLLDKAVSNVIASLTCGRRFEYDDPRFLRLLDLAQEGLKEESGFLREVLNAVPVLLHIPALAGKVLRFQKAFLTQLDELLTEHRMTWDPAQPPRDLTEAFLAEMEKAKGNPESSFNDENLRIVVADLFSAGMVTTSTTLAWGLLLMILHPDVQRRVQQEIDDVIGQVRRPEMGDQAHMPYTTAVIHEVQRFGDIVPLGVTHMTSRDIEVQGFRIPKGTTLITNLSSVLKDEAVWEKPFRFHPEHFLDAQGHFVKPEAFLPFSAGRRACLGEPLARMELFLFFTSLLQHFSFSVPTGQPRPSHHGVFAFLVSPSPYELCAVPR

Row | SMILES | inhibition at 25 µM [1] | CLint scaled [2] | CLint scaled [3] | also measured
1 | COc1cc2c(OC)cccc2cc1C(=O)NC(=S)Nc1ccc(-c2nc3ccccc3[nH]2)cc1 [compound 33] | 37.6% | – | – | –
2 | COc1cc2ccccc2cc1C(=O)NC(=S)Nc1ccc(-c2nc3ccccc3o2)cc1 [compound 11] | – | < 20 mL/min/kg | < 20 mL/min/kg | activity in SW620 cell survival assay [1]: not active; stability in human liver microsomes [2]: stable; stability in mouse liver microsomes [3]: stable
3 | COc1cc2ccccc2cc1C(=O)NC(=S)Nc1ccc(-c2ncc[nH]2)cc1 [compound 15] | – | 125 mL/min/kg | 57.8 mL/min/kg | inhibition at 10 µM (CYP2D6): < 50%; stability in human liver microsomes [2]: instability; inhibition at 10 µM (CYP3A4): < 50%; inhibition at 10 µM (CYP2C19): < 50%; concentration at which cytotoxicity was shown (IEC-6 cells): 12.5 µM; stability in mouse liver microsomes [3]: moderately stable
4 | O=C(NC(=S)Nc1ccc(-c2nc3ccccc3o2)cc1)c1ccc2cccnc2c1 [compound 36] | 0% | – | – | –
5 | O=C1c2ccccc2CCN1C(=S)Nc1ccc(-c2ncco2)cc1 [compound 39] | 0.9% | – | – | –
6 | COc1cc2ccccc2cc1C(=O)NC(=S)Nc1ccc(-c2ncon2)cc1 [compound 19] | 18.4% | < 20 mL/min/kg | 46.2 mL/min/kg | activity in SW620 cell survival assay [1]: inactive; stability in human liver microsomes [2]: regained the stability; stability in mouse liver microsomes [3]: moderate stability
7 | CC(C)Oc1cc2ccccc2cc1C(=O)NC(=S)Nc1ccc(-c2nc3ccccc3o2)cc1 [compound 32] | 17.2% | – | – | –
8 | COc1cc2ccccc2cc1C(=O)NC(=S)Nc1ccc(-c2nc3ccccc3s2)cc1 [compound 13] | – | – | – | activity in SW620 cell survival assay [1]: not active
9 | COc1cc2ccccc2cc1C(=O)Nc1ccc(-c2nc3ccccc3s2)cc1 [compound 20] | 42.3% | – | – | –
10 | COc1cc2ccccc2cc1C(=O)NC(=S)Nc1ccc(-c2nc3ccccc3s2)cn1 [compound 14] | – | – | – | activity in SW620 cell survival assay [1]: not active
11 | COc1cc2ccccc2cc1C(=O)NC(=S)Nc1ccc(-c2nnco2)cc1 [compound 18] | – | < 20 mL/min/kg | 38.2 mL/min/kg | inhibition at 10 µM (CYP2D6): < 50%; stability in human liver microsomes [2]: regained the stability; inhibition at 10 µM (CYP3A4): < 50%; inhibition at 10 µM (CYP2C19): < 50%; stability in mouse liver microsomes [3]: moderate stability
12 | COc1cc2ccccc2cc1C(=O)NC(=S)Nc1ccc(-c2nccs2)cc1 [compound 16] | – | 202 mL/min/kg | 37.7 mL/min/kg | stability in human liver microsomes [2]: instability; stability in mouse liver microsomes [3]: moderately stable
13 | CCOc1cc2ccccc2cc1C(=O)NC(=S)Nc1ccc(-c2nc3ccccc3s2)cc1 [compound 31] | 13% | – | – | –
14 | COc1cc2ccccc2cc1C(=O)NC(=O)Nc1ccc(-c2nc3ccccc3[nH]2)cc1 [compound 23] | 90.8% | 67.8 mL/min/kg | 236 mL/min/kg | –
15 | O=C1c2ccccc2CCN1C(=S)Nc1ccc(-c2nc3ccccc3o2)cc1 [compound 38] | – | < 20 mL/min/kg | 139 mL/min/kg | –
16 | COc1cc2ccccc2cc1C(=O)Nc1ncc(C(F)(F)F)s1 [compound 22] | 17.6% | – | – | –
17 | COc1cc2ccccc2cc1C(=O)NC(=S)Nc1ccc(-c2nc3ccccc3o2)cn1 [compound 12] | – | – | – | activity in SW620 cell survival assay [1]: not active
18 | COc1cc2ccccc2cc1C(=O)NC(=O)Nc1ccc(-c2cscn2)cc1 [compound 27] | 42.6% | 92.8 mL/min/kg | 43.5 mL/min/kg | –
19 | COc1ccccc1NC(=O)Nc1ccc(-c2nc3ccccc3[nH]2)cc1 [compound 40] | 23.8% | – | – | –
20 | COc1cc2ccccc2cc1C(=O)NC(=O)Nc1ccc(-c2nc3ccccc3s2)cc1 [compound 25] | 0% | – | – | –
21 | O=C(NC(=S)Nc1ccc(-c2nc3ccccc3[nH]2)cc1)c1ccc2cccnc2c1 [compound 35] | 0% | – | – | –
22 | CCOc1cc2ccccc2cc1C(=O)NC(=S)Nc1ccc(-c2nc3ccccc3o2)cc1 [compound 30] | 0% | – | – | –
23 | COc1cc2c(OC)cccc2cc1C(=O)NC(=S)Nc1ccc(-c2nc3ccccc3s2)cc1 [compound 34] | 15.8% | – | – | –
24 | COc1cc2ccccc2cc1C(=O)NC(=S)Nc1ccc(-c2nc3ccccc3[nH]2)cc1 [compound 10] | – | 27.8 mL/min/kg | 42.7 mL/min/kg | stability in human liver microsomes [2]: moderate stability; stability in mouse liver microsomes [3]: moderate stability
25 | COc1cc2ccccc2cc1C(=O)NC(=O)Nc1ccc(-c2nnco2)cc1 [compound 26] | 23.8% | – | – | –
26 | COc1cc2ccccc2cc1C(=O)NC(=O)Nc1ccc(-c2nc3ccccc3o2)cc1 [compound 24] | 0% | – | – | –
27 | COc1cc2ccccc2cc1C(=O)NC(=S)Nc1ccc(-c2cscn2)cc1 [compound 21] | 29% | – | – | –
28 | O=C(NC(=S)Nc1ccc(-c2ncco2)cc1)c1ccc2cccnc2c1 [compound 37] | 1.4% | – | – | –
29 | O=C(NC(=O)c1ccc2ccccc2c1)Nc1ccc(-c2nc3ccccc3[nH]2)cc1 [compound 29] | 12.7% | 86.3 mL/min/kg | 365 mL/min/kg | –
30 | O=C(NC(=S)Nc1ccc(-c2nc3ccccc3o2)cc1)c1ccc2ccccc2c1 [compound 28] | 76.4% | 32.4 mL/min/kg | 53.4 mL/min/kg | activity in SW620 cell survival assay [1]: active; activity in in vivo model of colorectal cancer (colorectal cancer): active; also recorded: antitumor and chemosensitizer activities; stability in human liver microsomes [2]: moderate stability; % cell survival (SW620 cells): < 50%; stability in mouse liver microsomes [3]: moderate stability
